Results from ChEMBL document CHEMBL2157878, “In vitro cellular uptake and dimerization of signal transducer and activator of transcription-3 (STAT3) identify the photosensitizing and imaging-potential of isomeric photosensitizers derived from chlorophyll-a and bacteriochlorophyll-a” (J Med Chem, 2011).

Key:
Kidney [1] = experiment: Drug uptake in BALB/c mouse kidney xenografted with mouse Colon 26 cells at 100 uCi administered parenterally after 24 hrs by PET analysis; format: ADME, tissue-based; settings: in vivo, other
Method in brief: (§1)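 ¹²⁴I-labelled PS given by tail vein to BALB/c mice bearing Colon26 tumours (100 μCi per figure legend). Three mice per time point killed at 24, 48 and 72 h. Tumour, organs and blood weighed and counted in a γ-well counter. Uptake expressed as %ID/g.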

Muscle tissue [2] = experiment: Drug uptake in BALB/c mouse muscle xenografted with mouse Colon 26 cells at 100 uCi administered parenterally after 24 hrs by PET analysis; format: ADME, tissue-based; settings: in vivo, other; method in brief: as §1
Liver [3] = experiment: Drug uptake in BALB/c mouse liver xenografted with mouse Colon 26 cells at 100 uCi administered parenterally after 72 hrs by PET analysis; format: ADME, tissue-based; settings: in vivo, other; method in brief: as §1
Spleen [4] = experiment: Drug uptake in BALB/c mouse spleen xenografted with mouse Colon 26 cells at 100 uCi administered parenterally after 72 hrs by PET analysis; format: ADME, tissue-based; settings: in vivo, other; method in brief: as §1
Mus musculus [5] = experiment: Drug uptake in mouse Colon 26 cells xenografted iv dosed BALB/c mouse after 72 hrs by PET imaging; format: ADME, organism-based; settings: in vivo
Method in brief: (§2)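 Colon26 tumors grown subcutaneously in BALB/c mice. ¹²⁴I-labeled photosensitizer given into the tail vein at 52–122 μCi. Under isoflurane/oxygen anesthesia, animals were scanned prone on a microPET for 30 min at 24, 48 and 72 h post-injection. Tumor uptake was estimated by region-of-interest calculations.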

Heart [6] = experiment: Drug uptake in BALB/c mouse heart xenografted with mouse Colon 26 cells at 100 uCi administered parenterally after 72 hrs by PET analysis; format: ADME, tissue-based; settings: in vivo, other; method in brief: as §1
Blood [7] = experiment: Drug uptake in BALB/c mouse blood xenografted with mouse Colon 26 cells at 100 uCi administered parenterally after 72 hrs by PET analysis; format: ADME, tissue-based; settings: in vivo, other; method in brief: as §1
Muscle tissue [8] = experiment: Drug uptake in BALB/c mouse muscle xenografted with mouse Colon 26 cells at 100 uCi administered parenterally after 72 hrs by PET analysis; format: ADME, tissue-based; settings: in vivo, other; method in brief: as §1
Heart [9] = experiment: Drug uptake in BALB/c mouse heart xenografted with mouse Colon 26 cells at 100 uCi administered parenterally after 24 hrs by PET analysis; format: ADME, tissue-based; settings: in vivo, other; method in brief: as §1
[10] = Drug uptake in BALB/c mouse gut xenografted with mouse Colon 26 cells at 100 uCi administered parenterally after 72 hrs by PET analysis; format: ADME, cell-based; settings: in vivo, other; method in brief: as §1
[11] = Drug uptake in BALB/c mouse gut xenografted with mouse Colon 26 cells at 100 uCi administered parenterally after 24 hrs by PET analysis; format: ADME, cell-based; settings: in vivo, other
Muscle tissue [12] = experiment: Drug uptake in BALB/c mouse muscle xenografted with mouse Colon 26 cells at 100 uCi administered parenterally after 48 hrs by PET analysis; format: ADME, tissue-based; settings: in vivo, other; method in brief: as §1
Kidney [13] = experiment: Drug uptake in BALB/c mouse kidney xenografted with mouse Colon 26 cells at 100 uCi administered parenterally after 48 hrs by PET analysis; format: ADME, tissue-based; settings: in vivo, other; method in brief: as §1
Mus musculus [14] = experiment: Drug uptake in mouse Colon 26 cells xenografted iv dosed BALB/c mouse after 24 hrs by PET imaging; format: ADME, organism-based; settings: in vivo; method in brief: as §2
[15] = Drug uptake in mouse Colon 26 cells implanted BALB/c mouse tumor at 100 uCi administered parenterally after 24 hrs by gamma counting; format: ADME, Neoplasm; settings: in vivo, other; method in brief: as §1
Stomach [16] = experiment: Drug uptake in BALB/c mouse stomach xenografted with mouse Colon 26 cells at 100 uCi administered parenterally after 48 hrs by PET analysis; format: ADME, tissue-based; settings: in vivo, other; method in brief: as §1
Blood [17] = experiment: Drug uptake in BALB/c mouse blood xenografted with mouse Colon 26 cells at 100 uCi administered parenterally after 24 hrs by PET analysis; format: ADME, tissue-based; settings: in vivo, other; method in brief: as §1
Lung [18] = experiment: Drug uptake in BALB/c mouse lungs xenografted with mouse Colon 26 cells at 100 uCi administered parenterally after 72 hrs by PET analysis; format: ADME, tissue-based; settings: in vivo, other; method in brief: as §1
Liver [19] = experiment: Drug uptake in BALB/c mouse liver xenografted with mouse Colon 26 cells at 100 uCi administered parenterally after 24 hrs by PET analysis; format: ADME, tissue-based; settings: in vivo, other; method in brief: as §1
Lung [20] = experiment: Drug uptake in BALB/c mouse lungs xenografted with mouse Colon 26 cells at 100 uCi administered parenterally after 24 hrs by PET analysis; format: ADME, tissue-based; settings: in vivo, other; method in brief: as §1
[21] = Drug uptake in mouse Colon 26 cells implanted subcutaneously in BALB/c mouse tumor at 100 uCi administered parenterally after 72 hrs by gamma counting; format: ADME, Neoplasm; settings: in vivo, sc; method in brief: as §1
Mus musculus [22] = experiment: Drug uptake in mouse Colon 26 cells xenografted iv dosed BALB/c mouse after 48 hrs by PET imaging; format: ADME, organism-based; settings: in vivo; method in brief: as §2
Spleen [23] = experiment: Drug uptake in BALB/c mouse spleen xenografted with mouse Colon 26 cells at 100 uCi administered parenterally after 24 hrs by PET analysis; format: ADME, tissue-based; settings: in vivo, other; method in brief: as §1
Stomach [24] = experiment: Drug uptake in BALB/c mouse stomach xenografted with mouse Colon 26 cells at 100 uCi administered parenterally after 24 hrs by PET analysis; format: ADME, tissue-based; settings: in vivo, other; method in brief: as §1
Stomach [25] = experiment: Drug uptake in BALB/c mouse stomach xenografted with mouse Colon 26 cells at 100 uCi administered parenterally after 72 hrs by PET analysis; format: ADME, tissue-based; settings: in vivo; method in brief: as §1
Spleen [26] = experiment: Drug uptake in BALB/c mouse spleen xenografted with mouse Colon 26 cells at 100 uCi administered parenterally after 48 hrs by PET analysis; format: ADME, tissue-based; settings: in vivo; method in brief: as §1
Liver [27] = experiment: Drug uptake in BALB/c mouse liver xenografted with mouse Colon 26 cells at 100 uCi administered parenterally after 48 hrs […]; format: ADME, tissue-based; settings: in vivo; method in brief: as §1
Heart [28] = experiment: Drug uptake in BALB/c mouse heart xenografted with mouse Colon 26 cells at 100 uCi administered parenterally after 48 hrs by PET analysis; format: ADME, tissue-based; settings: in vivo, other; method in brief: as §1
[29] = Drug uptake in mouse Colon 26 cells implanted subcutaneously in BALB/c mouse tumor at 100 uCi administered parenterally after 48 hrs by gamma counting; format: ADME, Neoplasm; settings: in vivo, sc; method in brief: as §1
Blood [30] = experiment: Drug uptake in BALB/c mouse blood xenografted with mouse Colon 26 cells at 100 uCi administered parenterally after 48 hrs by PET analysis; format: ADME, tissue-based; settings: in vivo, other; method in brief: as §1
[31] = Drug uptake in BALB/c mouse gut xenografted with mouse Colon 26 cells at 100 uCi administered parenterally after 48 hrs by PET analysis; format: ADME, cell-based; settings: in vivo, other; method in brief: as §1
Lung [32] = experiment: Drug uptake in BALB/c mouse lungs xenografted with mouse Colon 26 cells at 100 uCi administered parenterally after 48 hrs by PET analysis; format: ADME, tissue-based; settings: in vivo, other; method in brief: as §1
Kidney [33] = experiment: Drug uptake in BALB/c mouse kidney xenografted with mouse Colon 26 cells at 100 uCi administered parenterally after 72 hrs by PET analysis; format: ADME, tissue-based; settings: in vivo, other; method in brief: as §1
Liver [34] = experiment: Drug uptake in parenterally dosed BALB/c mouse liver xenografted with mouse Colon 26 cells after 72 hrs by PET analysis; format: ADME, organism-based; settings: in vivo
Method in brief: (§3)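 Tumor-bearing BALB/c mice (Colon26, subcutaneous) received ¹²⁴I-labeled photosensitizer via the tail vein at 15–50 μCi. Three mice per time point were sacrificed at 24, 48 and 72 h. Organs were removed, weighed and counted in a γ-well counter. Uptake was expressed as %ID/g tissue.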

Spleen [35] = experiment: Drug uptake in parenterally dosed BALB/c mouse spleen xenografted with mouse Colon 26 cells after 72 hrs by PET analysis; format: ADME, organism-based; settings: in vivo; method in brief: as §3
Intestine = experiment: Drug uptake in parenterally dosed BALB/c mouse intestine xenografted with mouse Colon 26 cells after 72 hrs by PET analysis; format: ADME, organism-based; settings: in vivo, other; method in brief: as §3

Measured: Drug uptake

CCC1=C(C)c2cc3[nH]c(cc4nc(c5c6[nH]c(cc1n2)c(C)c6C(=O)C5)C(CCC(=O)OC)[C@@H]4C)c(C)c3C(C)OCc1cccc([124I])c1 (stereo partly drawn)
Active: Kidney [1] | Muscle tissue [2] | Liver [3] | Spleen [4] | Mus musculus [5] | Heart [6] | Blood [7] | Muscle tissue [8] | Heart [9] | [10] | [11] | Muscle tissue [12] | Kidney [13] | Mus musculus [14] | [15] | Stomach [16] | Blood [17] | Lung [18] | Liver [19] | Lung [20] | [21] | Mus musculus [22] | Spleen [23] | Stomach [24] | Stomach [25] | Spleen [26] | Liver [27] | Heart [28] | [29] | Blood [30] | [31] | Lung [32] | Kidney [33]

CCC1=C(C)c2cc3[nH]c(cc4nc(c5c6[nH]c(cc1n2)c(C)c6C(=O)C5)C(CCC(=O)O)[C@@H]4C)c(C)c3C(C)OCc1cccc([124I])c1 (stereo partly drawn)
Active: Kidney [1] | Muscle tissue [2] | Liver [3] | Liver [34] | Spleen [4] | Mus musculus [5] | Heart [6] | Blood [7] | Muscle tissue [8] | Heart [9] | [10] | Spleen [35] | [11] | Muscle tissue [12] | Kidney [13] | Mus musculus [14] | [15] | Stomach [16] | Blood [17] | Lung [18] | Liver [19] | Lung [20] | [21] | Mus musculus [22] | Spleen [23] | Stomach [24] | Stomach [25] | Spleen [26] | Liver [27] | Heart [28] | [29] | Blood [30] | [31] | Lung [32] | Kidney [33] | Intestine

CC[C@H]1c2cc3[nH]c4c(c5nc(cc6[nH]c(cc(n2)[C@@H]1C)c(C(C)OCc1cccc([124I])c1)c6C)C(C)=C5CCC(=O)O)CC(=O)c4c3C (stereo partly drawn)
Active: Liver [34] | Mus musculus [5] | Spleen [35] | Mus musculus [14] | Mus musculus [22] | Intestine

CC[C@H]1c2cc3[nH]c4c(c5nc(cc6[nH]c(cc(n2)[C@@H]1C)c(C(C)OCc1cccc([124I])c1)c6C)C(C)=C5CCC(=O)OC)CC(=O)c4c3C (stereo partly drawn)
Active: Mus musculus [5] | Mus musculus [14] | Mus musculus [22]
